The logP is the decadic logarithm of the partition coefficient of the neutral form, usually between octanol and water.

The nature of this data set: Partition coefficient (logP). The data set is classed as physicochemical. The conditions noted are these: octanol/water. The method, boiled down: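 Octanol/water log P was calculated, not measured, using a fragment-based atom/fragment-contribution estimation program applied to each ligand structure.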
`CC(C)C/C=C1\CC(CO)(COC(=O)CC(C(C)C)C(C)C)OC1=O` (stereo not given) yielded a logP of 4.1.

With `CC(C)CC(=O)OCC1(CO)C/C(=C\CC(C(C)C)C(C)C)C(=O)O1` (stereo not given), the logP was 4.1.

For `CC(C)C(CC(=O)OC[C@H](CO)OC(=O)CC(C(C)C)C(C)C)C(C)C`, the logP was found to be 5.8.

On to `CC(C)C/C=C1/CC(CO)(COC(=O)CC(C(C)C)C(C)C)OC1=O` (stereo not given), for which the lipophilicity (logP) was 4.1.

`CC(C)=C1CC(CO)(COC(=O)CC(C(C)C)C(C)C)OC1=O` (stereo not given) registered a logP of 3.2.

`CC(C)CC(=O)OC[C@H](CO)OC(=O)C=C(C(C)C)C(C)C`: the logP worked out at 3.9.

The compound `CC(C)CC(=O)OCC1(CO)C/C(=C/CC(C(C)C)C(C)C)C(=O)O1` (stereo not given) had a logP of 4.1.

Compound `CC(C)CC(=O)OCC1(CO)CC(=C(C(C)C)C(C)C)C(=O)O1` (stereo not given) had a logP of 3.2.

Compound `CC(C)=CC(=O)O[C@@H](CO)COC(=O)CC(C(C)C)C(C)C` displayed a lipophilicity (logP) of 3.9.

The compound `CC(C)C(=CC(=O)O[C@@H](CO)COC(=O)CC(C(C)C)C(C)C)C(C)C` yielded a log partition coefficient (logP) of 5.7.

Source of the values: ChEMBL document CHEMBL1136771, “Differential binding modes of diacylglycerol (DAG) and DAG lactones to protein kinase C (PK-C)” (J Med Chem, 2003).
